In ChEMBL document CHEMBL1133005, “Improving the oral bioavailability of the iron chelator HBED by breaking the symmetry of the intramolecular H-bond network” (J Med Chem, 2000):

How the values were obtained:
Type in all cases: physicochemical
[1] = Partition coefficient (logP) (cyclohexane)
Summary of the method: (§1)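 Free-ligand partition coefficients are measured by the pH-metric technique. This uses two linked titrations: a normal aqueous titration, then a two-phase titration in the presence of the partition solvent.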

[2] = Evaluated for ionization constant (pKa3) by titrations performed using the method of Yasuda and Shedlovsky; conditions: read-out: pKa3
Summary of the method: (§2)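 Aqueous constants were extrapolated by the Yasuda–Shedlovsky method from pH-metric titrations run at several MeOH or EtOH cosolvent levels. Electrode calibrated with pH 7.00 phosphate buffer and standardized after a blank titration. Values are expressed on the pcH (-log[H+]) concentration scale.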

[3] = Evaluated for ionization constant (pKa4) by titrations performed in the presence of EtOH and at a dielectric constant of 63; conditions: EtOH cosolvent; read-out: pKa4
Summary of the method: (§3)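 pH-metric titration in mixed water/cosolvent media (MeOH or EtOH, depending on the ligand) at several cosolvent proportions, each proportion setting the dielectric constant. Electrode calibrated with pH 7.00 phosphate buffer and standardized after a blank titration by a nonlinear semiempirical fit. Readings were converted to pcH to give concentration-scale constants.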

[4] = Evaluated for ionization constant (pKa1) by titrations performed using method of Yasuda and Shedlovsky; conditions: read-out: pKa1; summary of the method: as §2
[5] = Evaluated for ionization constant (pKa4) by titrations performed in the presence of EtOH and at a dielectric constant of 57; conditions: EtOH cosolvent; read-out: pKa4; summary of the method: as §3
[6] = Evaluated for ionization constant (pKa4) by titrations performed using the method of Yasuda and Shedlovsky; conditions: read-out: pKa4
Summary of the method: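 Potentiometric pH titration. The electrode is calibrated with pH 7.00 phosphate buffer. A blank titration before each set standardizes the electrode by a nonlinear semiempirical equation, and readings are converted to the concentration scale pcH = −log[H+]. Runs use varying amounts of MeOH or EtOH cosolvent, and aqueous pKa values are extrapolated by the Yasuda–Shedlovsky method. Low pKa values (pH < 2) are determined by spectrophotometric titration.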

[7] = Partition coefficient (logP); conditions: octanol/water; summary of the method: as §1
[8] = Evaluated for ionization constant (pKa3) by titrations performed in the presence of EtOH and at a dielectric constant of 63; conditions: EtOH cosolvent; read-out: pKa3; summary of the method: as §3
[9] = Evaluated for ionization constant (pKa4) by titrations performed in the presence of EtOH and at a dielectric constant of 52; conditions: EtOH cosolvent; read-out: pKa4; summary of the method: as §3
[10] = Evaluated for ionization constant (pKa2) by titrations performed in the presence of EtOH and at a dielectric constant of 52; conditions: EtOH cosolvent, dielectric constant 52; read-out: pKa2; summary of the method: as §3
[11] = Evaluated for ionization constant (pKa3) by titrations performed in the presence of EtOH and at a dielectric constant of 52; conditions: EtOH cosolvent; read-out: pKa3; summary of the method: as §3
[12] = Evaluated for ionization constant (pKa3) by titrations performed in the presence of EtOH and at a dielectric constant of 57; conditions: EtOH cosolvent; read-out: pKa3; summary of the method: as §3
[13] = Evaluated for ionization constant (pKa2) by titrations performed in the presence of EtOH and at a dielectric constant of 57; conditions: EtOH cosolvent, dielectric constant 57; read-out: pKa2; summary of the method: as §3
[14] = Partition coefficient (logP) (chloroform); summary of the method: as §1
[15] = Evaluated for ionization constant (pKa2) by titrations performed using method of Yasuda and Shedlovsky; conditions: read-out: pKa2; summary of the method: as §2
[16] = Evaluated for ionization constant (pKa1) by titrations performed in presence of a MeOH and at a dielectric constant of 56; conditions: MeOH cosolvent, dielectric constant 56; read-out: pKa1; summary of the method: as §3
[17] = Evaluated for ionization constant (pKa2) by titrations performed in presence of a MeOH and at a dielectric constant of 49; conditions: MeOH cosolvent, dielectric constant 49; read-out: pKa2; summary of the method: as §3
[18] = Evaluated for ionization constant (pKa3) by titrations performed in presence of a MeOH and at a dielectric constant of 49; conditions: MeOH cosolvent; read-out: pKa3; summary of the method: as §3
[19] = Evaluated for ionization constant (pKa2) by titrations performed in presence of a MeOH and at a dielectric constant of 62; conditions: MeOH cosolvent, dielectric constant 62; read-out: pKa2; summary of the method: as §3
[20] = Evaluated for ionization constant (pKa4) by titrations performed in presence of a MeOH and at a dielectric constant of 62; conditions: MeOH cosolvent; read-out: pKa4; summary of the method: as §3
[21] = Evaluated for ionization constant (pKa1) by titrations performed in presence of a MeOH and at a dielectric constant of 62; conditions: MeOH cosolvent, dielectric constant 62; read-out: pKa1; summary of the method: as §3
[22] = Evaluated for ionization constant (pKa3) by titrations performed in presence of a MeOH and at a dielectric constant of 56; conditions: MeOH cosolvent; read-out: pKa3; summary of the method: as §3
[23] = Evaluated for ionization constant (pKa2) by titrations performed in presence of a MeOH and at a dielectric constant of 56; conditions: MeOH cosolvent, dielectric constant 56; read-out: pKa2; summary of the method: as §3
[24] = Evaluated for ionization constant (pKa4) by titrations performed in presence of a MeOH and at a dielectric constant of 56; conditions: MeOH cosolvent; read-out: pKa4; summary of the method: as §3
[25] = Evaluated for ionization constant (pKa3) by titrations performed in presence of a MeOH and at a dielectric constant of 62; conditions: MeOH cosolvent; read-out: pKa3; summary of the method: as §3
[26] = Evaluated for ionization constant (pKa4) by titrations performed in presence of a MeOH and at a dielectric constant of 49; conditions: MeOH cosolvent; read-out: pKa4; summary of the method: as §3

## CCOC(=O)CN(CCN(CC(=O)OCC)Cc1ccccc1O)Cc1ccccc1O
[1]
  logP: 3.22
[2]
  pKa: 5.7
[3]
  pKa: 1.42
[4]
  pKa: 12.2
[5]
  pKa: 1.21
[6]
  pKa: 1.8
[7]
  logP: 3.35
[8]
  pKa: 5.45
[9]
  pKa: 1.05
[10]
  pKa: 11.8
[11]
  pKa: 5.09
[12]
  pKa: 5.25
[13]
  pKa: 11.6
[14]
  logP: 3.35
[15]
  pKa: 10.9

## COC(=O)CN(CCN(CC(=O)OC)Cc1ccccc1O)Cc1ccccc1O
[16]
  pKa: 12.9
[1]
  logP: 2.11
[2]
  pKa: 5.7
[17]
  pKa: 11.9
[4]
  pKa: 12.2
[18]
  pKa: 5.4
[19]
  pKa: 11.3
[6]
  pKa: 1.4
[7]
  logP: 2.86
[20]
  pKa: 1.1
[21]
  pKa: 12.6
[22]
  pKa: 5.46
[23]
  pKa: 11.6
[24]
  pKa: 0.82
[25]
  pKa: 5.58
[15]
  pKa: 10.9
[26]
  pKa: 0.69
